The record followed here is ChEMBL document CHEMBL1140890, “Ivermectin-derived leishmanicidal compounds” (Bioorg Med Chem, 2009).

Experiment [1] concerns Leishmania amazonensis. Description: Antileishmanial activity against GFP-tagged Leishmania amazonensis Josefa promastigotes after 72 hrs by fluorimetric assay. It counts as functional, organism-based. The method, boiled down: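 GFP-transfected promastigotes (kept in DMEM + 10% HIFCS at 27 °C, periodically re-isolated from infected mice) seeded at 5 × 10⁵ cells/ml in DMEM, 5% HIFCS, 0.5% DMSO. Exposed to 0, 10, 30, 90 µM for 72 h at 27 °C. Fluorescence read at […] / 538 nm emission; IC50 from means of triplicates.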

For experiment [2], the system named is Leishmania amazonensis. The experiment in a line: Antileishmanial activity against GFP-tagged Leishmania amazonensis Josefa amastigotes infected in mouse peritoneal macrophages after 72 hrs by fluorimetric assay. It counts as functional, organism-based. The method, boiled down:
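Mouse peritoneal macrophages at 2 × 10⁶ cells/well, allowed to adhere, then infected 4 h at 37 °C with 10⁷ GFP-transfected fluorescent promastigotes. Free parasites washed off; cultured a further 72 h with compound at 0, 10, 30, 90 µM in 0.5% DMSO. Fluorescence read as for promastigotes. Maximum and minimum inhibition set by uninfected and untreated infected cells; means of triplicates.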

Experiment [3] in a line: Cytotoxicity against mouse peritoneal macrophages assessed as LDH release after 48 hrs. It counts as cell-based, Macrophage. The method, boiled down: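 Mouse peritoneal macrophages at 2 × 10⁶ cells/well, 48 h at 37 °C in DMEM + 5% HIFCS with compound at 0, 10, 30, 90 µM in 0.5% DMSO. LDH released into medium measured by kit. Maximum and minimum release set by 2% Triton X-100 and 0.5% DMSO; means of triplicates.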

Experiment [4] is described as follows: Selectivity index, ratio of IC50 for mouse peritoneal macrophages to IC50 for Leishmania amazonensis Josefa amastigotes. The method, boiled down: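 Macrophage LDH-release IC50 divided by intracellular amastigote IC50.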
Where [5] appears, read: Leishmania amazonensis, Josefa, 72 h.

What is called IC50 is the concentration that inhibits the measured activity by half. Turning to `CC[C@H](C)[C@H]1O[C@]2(CC[C@@H]1C)C[C@@H]1C[C@@H](C/C=C(\C)[C@@H](O)[C@@H](C)/C=C/C=C3\CO[C@@H]4[C@H](O)C(C)=C[C@@H](C(=O)O1)[C@]34O)O2` [IVM AGLYCONE], the IC50 in the experiment with Leishmania amazonensis [1] (setting [5]) is 8.3 µM; in the experiment with Leishmania amazonensis [2] (setting [5]), 32 µM; in experiment [3] (Mus musculus, Macrophage, 48 h), greater than 90 µM. Also, the “Ratio IC50” value in experiment [4] is on record as greater than 2.8.
Consider IVERMECTIN [listing 1 of 2 here], for which the IC50 in the experiment with Leishmania amazonensis [1] amounted to 7 µM; in the experiment with Leishmania amazonensis [2], 5 µM; in experiment [3] (macrophage), 72.4 µM.
With `CCOC(=O)[C@@H]1C=C(C)[C@@H](O)[C@H]2OC/C(=C\C=C\[C@H](C)[C@H](O[C@H]3C[C@H](OC)[C@@H](O[C@H]4C[C@H](OC)[C@@H](O)[C@H](C)O4)[C@H](C)O3)/C(C)=C/C[C@@H]3C[C@H](O)C[C@]4(CC[C@H](C)[C@@H]([C@@H](C)CC)O4)O3)[C@]21O`, the IC50 was 10.7 µM with Leishmania amazonensis [1] (setting [5]); 6.5 µM in the experiment on Leishmania amazonensis [2] (setting [5]); 42.9 µM in experiment [3] (Mus musculus, Macrophage, 48 h). For the same compound, the Ratio IC50 in experiment [4] stood at 6.6.
As for IVERMECTIN [listing 2 of 2 here], the Ratio IC50 in experiment [4] turned out to be 14.5.
Consider `CCOC(=O)C1=C[C@H](C)[C@@H](O)[C@H]2OC/C(=C\CO)[C@@]12O`, for which the IC50 in the experiment on Leishmania amazonensis [1] (setting [5]) is greater than 90 µM; with Leishmania amazonensis [2] (setting [5]) it was 13.8 µM; in experiment [3] (Mus musculus, Macrophage, 48 h), greater than 90 µM. For the same compound, the “Ratio IC50” value in experiment [4] is greater than 6.5.
Consider “D-glutonic acid, 2,4:2',4'-O-[oxybis-(oxidostibylidyne)]bis-, trisodium salt, nonahydrate”, for which the Ratio IC50 in experiment [4] was greater than 5.
As for `CC[C@H](C)[C@H]1O[C@]2(CC[C@@H]1C)C[C@@H]1C[C@@H](C/C=C(\C)[C@@H](O[C@H]3C[C@H](OC)[C@@H](O[C@H]4C[C@H](OC)[C@@H](O)[C@H](C)O4)[C@H](C)O3)[C@@H](C)/C=C/C=C3\CO[C@@H]4[C@H](O)[C@@H](C)C=C(C(=O)O1)[C@]34O)O2`, the IC50 is 13.8 µM in the experiment on Leishmania amazonensis [1] (setting [5]); 3.6 µM in the experiment with Leishmania amazonensis [2] (setting [5]); 65.5 µM in experiment [3] (Mus musculus, Macrophage, 48 h). In experiment [4], the “Ratio IC50” value is recorded as 18.2.
For the compound `C[C@@H]1[C@H](O)[C@@H](C)/C=C/C=C/C=C/C=C/C=C/C=C/C=C/[C@H](O[C@@H]2O[C@H](C)[C@@H](O)[C@H](N)[C@@H]2O)C[C@@H]2O[C@](O)(C[C@@H](O)C[C@@H](O)[C@H](O)CC[C@@H](O)C[C@@H](O)CC(=O)O[C@H]1C)C[C@H](O)[C@H]2C(=O)O` [AMPHOTERICIN B], it took 4.4 µM to reach half-maximal inhibition in the experiment on Leishmania amazonensis [1] (setting [5]) (IC50).
Take `CC[C@H](C)[C@H]1O[C@]2(CC[C@@H]1C)C[C@@H](O)C[C@@H](C/C=C(\C)[C@@H](O[C@H]1C[C@H](OC)[C@@H](O)[C@H](C)O1)[C@@H](C)CO)O2` [NORTHERN MONOSACCHARIDE]: the IC50 in the experiment on Leishmania amazonensis [1] (setting [5]) came out at 65.7 µM; with Leishmania amazonensis [2] (setting [5]), 41.5 µM; in experiment [3] (Mus musculus, Macrophage, 48 h), 32.1 µM. Besides, the “Ratio IC50” value in experiment [4] worked out at 0.8.
The corresponding values for `CC[C@H](C)[C@H]1O[C@]2(CC[C@@H]1C)C[C@@H]1C[C@@H](C/C=C(\C)[C@@H](O[C@H]3C[C@H](OC)[C@@H](O)[C@H](C)O3)[C@@H](C)/C=C/C=C3\CO[C@@H]4[C@H](O)C(C)=C[C@@H](C(=O)O1)[C@]34O)O2` are 7.7 µM, 29.7 µM, greater than 90 µM and greater than 3.
Taken in the same sequence, the figures for `CC[C@H](C)[C@H]1O[C@]2(CC[C@@H]1C)C[C@@H](O)C[C@@H](C/C=C(\C)[C@@H](O[C@H]1C[C@H](OC)[C@@H](O[C@H]3C[C@H](OC)[C@@H](O)[C@H](C)O3)[C@H](C)O1)[C@@H](C)CO)O2` were 17.1 µM, 13.2 µM, 55 µM and 4.2.
The corresponding values for `CCOC(=O)C1=C[C@H](C)[C@@H](O)[C@H]2OC/C(=C\C=C\[C@H](C)[C@H](O[C@H]3C[C@H](OC)[C@@H](O[C@H]4C[C@H](OC)[C@@H](O)[C@H](C)O4)[C@H](C)O3)/C(C)=C/C[C@@H]3C[C@H](O)C[C@]4(CC[C@H](C)[C@@H]([C@@H](C)CC)O4)O3)[C@@]12O` are 2.8 µM, 4.6 µM, 27.1 µM and 5.8.
For `CCOC(=O)[C@@H]1C=C(C)[C@@H](O)[C@H]2OC/C(=C\CO)[C@]21O` [SOUTHERN DIOL], the IC50 with Leishmania amazonensis [1] (setting [5]) was greater than 90 µM; in the experiment with Leishmania amazonensis [2] (setting [5]), 38.6 µM; in experiment [3] (Mus musculus, Macrophage, 48 h), greater than 90 µM. In experiment [4], the “Ratio IC50” value was greater than 2.3.
Regarding `CO[C@H]1C[C@H](O[C@H]2[C@H](C)O[C@@H](O[C@H](C(C)O)[C@@H](C)CO)C[C@@H]2OC)O[C@@H](C)[C@@H]1O` (some centres undefined), the IC50 was greater than 90 µM in the experiment on Leishmania amazonensis [1] (setting [5]); greater than 90 µM in the experiment on Leishmania amazonensis [2] (setting [5]); 86.2 µM in experiment [3] (Mus musculus, Macrophage, 48 h). The “Ratio IC50” value in experiment [4] is less than 1.
Consider `CC[C@H](C)[C@H]1O[C@]2(CC[C@@H]1C)C[C@@H](O)C[C@@H](C/C=C(\C)[C@@H](O)[C@@H](C)CO)O2` [NORTHERN AGLYCONE], for which the IC50 is greater than 90 µM with Leishmania amazonensis [1] (setting [5]); 30.5 µM with Leishmania amazonensis [2] (setting [5]); greater than 90 µM in experiment [3] (Mus musculus, Macrophage, 48 h). Moreover, in experiment [4], the “Ratio IC50” value is reported as greater than 3.
As to `CC[C@H](C)[C@H]1O[C@]2(CC[C@@H]1C)C[C@@H](O)C[C@@H](CCO)O2` [SPIRODIOL], the IC50 is greater than 90 µM with Leishmania amazonensis [1] (setting [5]); 54.5 µM with Leishmania amazonensis [2] (setting [5]); greater than 90 µM in experiment [3] (Mus musculus, Macrophage, 48 h). For the same compound, the “Ratio IC50” value in experiment [4] is greater than 1.7.
